The values below come from ChEMBL document CHEMBL5029188.

The nature of data set [1]: Inhibition of SARS CoV-2 3C like protease using FAM-SAVLQ/SG-QLX520 as substrate pretreated for 1 hr followed by substrate addition and measured after 1 hr by FRET assay. Also on record: species or system Severe acute respiratory syndrome coronavirus 2. In outline: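 SARS-CoV-2 3CLpro was expressed from pET-28a(+). It was preincubated with serial compound dilutions at 37°C for 1 h in 20 mM HEPES pH 8, 200 mM NaCl, 0.4 mM EDTA, 60% glycerol and 6 mM DTT. IC50 came from a variable-slope fit, averaging at least two determinations.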

Data set [2] can be described thus: Inhibition of MERS CoV 3C like protease using FAM-SAVLQ/SG-QLX520 as substrate pretreated for 30 mins followed by substrate addition and measured after 1 hr by FRET assay. Also on record: species or system Middle East respiratory syndrome-related coronavirus.
Data set [3] can be described thus: Inhibition of SARS CoV-2 3C like protease expressed in HEK293T cells transfected with pGlo-VRLQS incubated for 6 hrs by firefly/renilla luciferase reporter assay. It counts as cell-based. As to conditions: Severe acute respiratory syndrome coronavirus 2, HEK-293T. In outline: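 HEK293T cells, one day old, were co-transfected with pR-SARS-CoV-2 3CLpro (3CLpro gene in a PRRSV replicon, between ORF1b and 2a) and pGlo-VRLQS (caged firefly luciferase with a VRLQS cleavage site, plus Renilla control). C145A-mutant and mock transfections served as negative controls. Next morning, serial compound dilutions were added for 6 h at 37 C. Read-out was the firefly/Renilla ratio, and EC50 came from a variable-slope fit.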
In general terms: A reporter such as luciferase makes a cellular process visible.

A further data set concerns SARS-CoV-2. Description: Antiviral activity against SARS CoV-2 infected in African green monkey Vero cells assessed as inhibition of viral replication incubated for 48 to 72 hrs by plaque reduction assay. As to conditions: Severe acute respiratory syndrome coronavirus 2, Vero. It counts as functional, organism-based. For orientation: In a plaque reduction assay, fewer plaques than in the control indicate reduced infectivity or spread.

The next data set has as its system HEK-293T. Description: Cytotoxicity against HEK293T cells assessed as reduction in cell viability measured after 72 hrs by CytoTox 96 nonradioactive cytotoxicity assay. To be noted: human. In kind it is cell-based. The gist of the method:
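HEK293T cells were exposed to compound at 1 to 100 μM for 72 h. Cytotoxicity was read with a CytoTox 96 nonradioactive kit, and CC50 was fitted with a variable-slope curve.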

For orientation: IC50 means the concentration that inhibits the measured activity by half. Usually EC50 stands for the concentration giving half of the maximal effect. In general, CC50 refers to the concentration that lowers cell viability or growth by half.

`CC(C)C[C@H](NC(=O)OC(c1ccccc1)C1CCC(F)(F)CC1)C(=O)N[C@@H](C[C@@H]1CCNC1=O)C(O)S(=O)(=O)O` (stereo not given in full): the IC50 in data set [1] worked out at 170 nM; in data set [2] it was 50 nM. The EC50 in data set [3] was found to be 1450 nM; in the data set with SARS-CoV-2 it was 700 nM. Moreover, in the data set with HEK-293T, the CC50 was over 100000 nM.
